From ChEMBL document CHEMBL3421610, “Antimalarial activity of 4-amidinoquinoline and 10-amidinobenzonaphthyridine derivatives” (J Med Chem, 2015)
Converted amounts (≈) assume the structure as drawn. The source made the active and inactive calls. The calls are words filed in the database; no cut-off is given here.

Columns and labels:
[1] = Half life in human liver microsomes at 1 uM by LC/MS analysis; type: ADME
How it was run: (§1)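 Compound at 1 µM final, diluted from […], with 0.5 mg/mL pooled human or mouse liver microsomes, NADP, MgCl2 and 0.1 M PBS pH 7.4. Reaction started with 1 U/mL G6PD and shaken at 37 °C. Aliquots quenched in cold acetonitrile at 0, 10, 20, 30 and 60 min and quantified by LC/MS. Half-life from log plot of total ion chromatogram area remaining.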

Plasmodium falciparum [2] = experiment: Antimalarial activity against chloroquine-sensitive Plasmodium falciparum D6 assessed as growth inhibition after 18 hrs by [3H]-hypoxanthine uptake assay; type: functional, organism-based
How it was run: (§2)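 P. falciparum clones D6, W2 and TM91C235; modified semiautomated microdilution. Compounds in DMSO, diluted in RPMI 1640 with 10% human plasma, tested over (1.56-100) x 10^-9 M; final DMSO 0.25-0.5%. Inoculum 0.5% parasitemia, 1% hematocrit. 24 h incubation, then [3H]-hypoxanthine added, further 18 h. Harvested and read by scintillation counting; IC50 by nonlinear regression.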

[3] = Half life in mouse liver microsomes at 1 uM by LC/MS analysis; type: ADME; how it was run: as §1
hERG (KCNH2) = hERG (KCNH2) (Homo sapiens, UniProt Q12809); experiment: Inhibition of human ERG expressed in CHL cells assessed as tail current at 10 uM after 7 mins by patch clamp assay relative to control; type: cell-based; details: CHL cells expressing human ERG
hERG (KCNH2), sequence (Q12809 whole entry): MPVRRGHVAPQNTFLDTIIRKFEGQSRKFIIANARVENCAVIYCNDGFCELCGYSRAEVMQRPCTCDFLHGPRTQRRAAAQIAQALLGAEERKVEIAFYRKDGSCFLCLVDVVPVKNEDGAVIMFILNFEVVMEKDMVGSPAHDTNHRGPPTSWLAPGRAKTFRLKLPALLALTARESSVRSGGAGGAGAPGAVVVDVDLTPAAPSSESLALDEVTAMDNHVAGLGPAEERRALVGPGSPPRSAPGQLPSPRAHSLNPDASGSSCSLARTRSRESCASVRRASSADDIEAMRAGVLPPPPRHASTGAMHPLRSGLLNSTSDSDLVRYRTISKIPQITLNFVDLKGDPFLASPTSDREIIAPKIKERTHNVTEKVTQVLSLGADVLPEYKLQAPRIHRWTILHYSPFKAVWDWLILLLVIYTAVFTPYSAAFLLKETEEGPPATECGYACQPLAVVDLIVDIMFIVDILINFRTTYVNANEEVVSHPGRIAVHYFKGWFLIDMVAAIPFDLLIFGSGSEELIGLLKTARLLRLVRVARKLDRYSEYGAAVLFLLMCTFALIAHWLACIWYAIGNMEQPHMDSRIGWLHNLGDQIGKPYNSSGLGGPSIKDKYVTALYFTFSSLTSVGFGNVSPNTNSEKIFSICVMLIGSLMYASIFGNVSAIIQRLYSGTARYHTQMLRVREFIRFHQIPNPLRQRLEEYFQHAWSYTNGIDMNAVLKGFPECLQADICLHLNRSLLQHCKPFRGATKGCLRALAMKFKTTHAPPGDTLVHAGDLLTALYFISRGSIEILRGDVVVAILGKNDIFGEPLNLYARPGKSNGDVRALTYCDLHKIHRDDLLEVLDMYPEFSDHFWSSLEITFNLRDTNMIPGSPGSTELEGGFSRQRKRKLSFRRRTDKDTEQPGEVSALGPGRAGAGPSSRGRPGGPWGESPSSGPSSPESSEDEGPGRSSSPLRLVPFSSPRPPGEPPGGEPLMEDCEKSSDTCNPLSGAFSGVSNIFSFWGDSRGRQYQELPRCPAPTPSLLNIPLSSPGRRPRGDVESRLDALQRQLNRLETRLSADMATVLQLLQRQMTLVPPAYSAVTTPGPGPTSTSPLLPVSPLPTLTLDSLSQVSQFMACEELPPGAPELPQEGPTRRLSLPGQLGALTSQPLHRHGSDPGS

Plasmodium falciparum [4] = experiment: Antimalarial activity against chloroquine-resistant Plasmodium falciparum C235 assessed as growth inhibition after 18 hrs by [3H]-hypoxanthine uptake assay; type: functional, organism-based; how it was run: as §2
HepG2 = experiment: Cytotoxicity against human HepG2 cells after 48 hrs by MTT assay; type: cell-based; details: HepG2, 48 h
How it was run: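 HepG2 cells in supplemented MEM, plated at 9570 cells/well in 384-well format and incubated overnight at 37 °C, 5% CO2. Twelve duplicate 1.6-fold dilutions, 57–10,000 ng/ml, incubated 48 h. MTT added for 1 h at room temperature in the dark, formazan dissolved in acidified isopropanol, absorbance read. IC50 by sigmoidal variable-slope nonlinear regression; tryptanthrin control.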

Plasmodium falciparum [5] = experiment: Antimalarial activity against chloroquine-resistant Plasmodium falciparum W2 assessed as growth inhibition after 18 hrs by [3H]-hypoxanthine uptake assay; type: functional, organism-based; how it was run: as §2
Plasmodium berghei = experiment: Antimalarial activity against erythrocytic stage of chloroquine resistant Plasmodium berghei ANKA infected in mouse assessed as cure rate at 160 mg/kg, po qd administered on day 3, 4 and 5 post infection measured 3 times per week for 30 days, starting from day 3 by Thompson test; type: functional, organism-based; set-up: dose 160 mg/kg
How it was run: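 Male mice of 16-20 g inoculated intraperitoneally with 5 x 10^6 erythrocytes infected with CQ-resistant P. berghei ANKA. Drug given orally as a suspension once daily on days 3, 4 and 5 post-infection, five mice per dose. Blood films from day 3, three times weekly for 30 days. Cure means parasite-negative on day 30 or surviving 30 days. Mice losing >20% body weight sacrificed.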

Compound	half-life at 1 µM [1] [min]	IC50 (Plasmodium falciparum [2]) [nM]	half-life at 1 µM [3] [min]	inhibition at 7 min, 10 µM (hERG (KCNH2)) [%]	IC50 (Plasmodium falciparum [4]) [nM]	IC50 (HepG2) [µg/mL]	IC50 (Plasmodium falciparum [5]) [nM]	Activity (Plasmodium berghei)
CCN(CC)CCC/N=C(/Nc1c2ccc(Cl)cc2nc2ccc(OC)nc12)c1cccnc1	32	7.2	29	63	8.2	8.6 (≈ 18 µM)	20.6	
CCN(CC)CCCN/C(=N\c1ccnc2cc(Cl)ccc12)c1cccnc1	36	38.9	> 60	101	79.5	7.87 (≈ 19.9 µM)	203	
O=C1c2ccccc2-n2c1nc1ccccc1c2=O [TRYPTANTHRIN]						0.305 (≈ 1.23 µM)		
CCN(CC)CCCN/C(C)=N\c1ccnc2cc(Cl)ccc12	> 60	138	> 60		133	> 10	226	
CCN(CC)CCC/N=C(\c1cccnc1)N(CCCN(CC)CC)c1ccnc2cc(Cl)ccc12	> 60	34.8	> 60		290	2.94 (≈ 5.78 µM)	383	
CCN(CC)CCC/N=C(/Nc1c2ccc(Cl)cc2nc2ccc(OC)nc12)c1ccccc1	16	1.7	26		2.8	3.7 (≈ 7.77 µM)	5.6	
COc1ccc2nc3cc(Cl)ccc3c(N(CCCN(C)C)/C(C)=N/CCCN(C)C)c2n1	> 60	11.7	> 60	18.3	51	1.7 (≈ 3.6 µM)	80.8	
CC(C)/C(=N/c1ccnc2cc(Cl)ccc12)NC1CCN(Cc2ccccc2)CC1	25	15	30	51.8	30.9	5.15 (≈ 12.2 µM)	58.7	
CCN(CC)CCC/N=C(/Nc1c2ccc(Cl)cc2nc2ccc(OC)nc12)C(C)C	20	2	22	86.5	3.8	2.06 (≈ 4.67 µM)	8.8	
Clc1ccc2c(N(CCCN3CCCCC3)/C(=N/CCCN3CCCCC3)c3ccccc3)ccnc2c1	31	1.9	> 60	21.7	6.95	2.45 (≈ 4.6 µM)	16	
CCCCN(CCCC)CCC(O)c1cc2c(Cl)cc(Cl)cc2c2cc(C(F)(F)F)ccc12 (centres undefined) [HALOFANTRINE]				100				
CCN(CC)CCCN(CCCN(CC)CC)/C(C)=N\c1ccnc2cc(Cl)ccc12	> 60	15	> 60	16.2	33.9	3 (≈ 6.73 µM)	121	
C/C(=N/c1ccnc2cc(Cl)ccc12)NCCc1ccncc1	47	920	13		719	11.3 (≈ 34.7 µM)	617	
CN(C)CCC/N=C(\c1ccccc1)N(CCCN(C)C)c1ccnc2cc(Cl)ccc12	> 60	7.1	> 60	16.4	45.4	5.77 (≈ 12.8 µM)	121	
OC(c1cc(C(F)(F)F)nc2c(C(F)(F)F)cccc12)C1CCCCN1 (centres undefined) [MEFLOQUINE]				95				
COc1ccc2nc3cc(Cl)ccc3c(N/C(=N/CCCN(C)C)C(C)C)c2n1	33	2.2	46	72.1	4.3	3.56 (≈ 8.6 µM)	9.7	
CCN(CC)CCN/C(C)=N\c1ccnc2cc(Cl)ccc12	26	189	18		182	1.32 (≈ 4.15 µM)	296	
CCN(CC)CCC/N=C(/N=c1\ccn(CCCN(CC)CC)c2cc(Cl)ccc12)c1cccnc1	> 60	2500	> 60		2660	14.1 (≈ 27.7 µM)	3920	
CCN(CC)CCC/N=C(\c1ccccc1)N(CCCN(CC)CC)c1ccnc2cc(Cl)ccc12	> 60	6.1	> 60	21.9	33.7	4.09 (≈ 8.05 µM)	76.8	
C/C(=N/c1ccnc2cc(Cl)ccc12)NCCCN1CCOCC1	25	327	22		578	> 30.3	295	
CCN(CC)CCCCCN/C(C)=N\c1ccnc2cc(Cl)ccc12	56	125	> 60		175	12.5 (≈ 34.5 µM)	455	
COc1ccc2nc3cc(Cl)ccc3c(N/C(=N/CCCN3CCCCC3)C(C)C)c2n1	9	1.1	8	69.6	1.94	2.01 (≈ 4.42 µM)	3.96	
CCN(CC)CCCC(C)Nc1ccnc2cc(Cl)ccc12 (centres undefined) [CHLOROQUINE]	> 60		> 60	71		12 (≈ 37.6 µM)		Active
Clc1ccc2c(/N=C(\NCCCN3CCCCC3)c3ccccc3)ccnc2c1	12	5.2	18	93	5.7	5.12 (≈ 12.6 µM)	15.7	
C/C(=N/c1ccnc2cc(Cl)ccc12)NCCC1CCN(c2ccncc2)CC1	> 60	36.4	> 60		64	6.73 (≈ 16.5 µM)	193	
C/C(=N/c1ccnc2cc(Cl)ccc12)NC1CCN(C)CC1	> 60	76	> 60		89	> 30.3	275	
CCN(CC)CCCN(CCCN(CC)CC)/C(=N\c1c2ccc(Cl)cc2nc2ccc(OC)nc12)C(C)C	> 60	1.1	> 60	32.5	3.2	0.668 (≈ 1.2 µM)	6.1	
